Data published in ChEMBL document CHEMBL1125515, “DNA-directed alkylating agents. 5. Acridinecarboxamide derivatives of (1,2-diaminoethane)dichloroplatinum(II)” (J Med Chem, 1992).

How the values were obtained:
[1] = In Vitro evaluation for the growth inhibition of Subline (P388/CP) Leukemia cell lines; type: functional, cell-based, Mus musculus
Outline: (§1)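 Cells were continuously exposed to drug for 72 h in 96-well cultures. IC50 is the drug concentration (μM) inhibiting cell growth by 50%. Determinations were run in triplicate.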

Mus musculus [2] = experiment: Compound was treated in vivo for percent increase in life span of treated animals (optimal dose 65 mg/kg, ip) compared with P338/W bearing control animals; type: functional
P388 = experiment: In Vitro evaluation for the growth inhibition of Wildtype P388 Leukemia cell lines; type: functional, cell-based; conditions: Mus musculus; outline: as §1
[3] = In Vitro evaluation for the growth inhibition of Subline (P388/AMSA) Leukemia cell lines; type: functional, cell-based, Mus musculus; outline: as §1
Mus musculus [4] = experiment: Compound was treated in vivo for percent increase in life span of treated animals (optimal dose 30 mg/kg, ip) compared with […]/W bearing control animals; type: functional
Mus musculus [5] = experiment: Compound was treated in vivo for percent increase in life span of treated animals (optimal dose 20 mg/kg, ip) compared with […]/W bearing control animals; type: functional
Mus musculus [6] = experiment: Compound was treated in vivo for percent increase in life span of treated animals (optimal dose 13.3 mg/kg, ip) compared with […]/W bearing control animals; type: functional, organism-based; set-up: dose 13.3 mg/kg; conditions: at 13.3 mg/kg
Mus musculus [7] = experiment: Compound was treated in vivo for percent increase in life span of treated animals (optimal dose 13.3 mg/kg) compared with […]/CP bering control animals; type: functional, organism-based; set-up: dose 13.3 mg/kg; conditions: at 13.3 mg/kg
Mus musculus [8] = experiment: Compound was treated in vivo for percent increase in life span of treated animals (optimal dose 5.3 mg/kg, ip) compared with P338/W bearing control animals; type: functional, organism-based; set-up: dose 5.3 mg/kg; conditions: at 5.3 mg/kg
Mus musculus [9] = experiment: Compound was treated in vivo for percent increase in life span of treated animals (optimal dose 5.5 mg/kg, ip) compared with P338/W bearing control animals; type: functional, organism-based; set-up: dose 5.5 mg/kg; conditions: at 5.5 mg/kg
Mus musculus [10] = experiment: Compound was treated in vivo for percent increase in life span of treated animals (optimal dose 100 mg/kg, ip) compared with […]/W bearing control animals; type: functional
Mus musculus [11] = experiment: Compound was treated in vivo for percent increase in life span of treated animals (optimal dose 45 mg/kg, ip) compared with […]/W bearing control animals; type: functional

| Compound | IC50 ([1]; Mus musculus) | IC50 (P388) | IC50 ([3]; Mus musculus) | also measured |
| --- | --- | --- | --- | --- |
| Cl.NCCNCCCCCCNC(=O)c1cccc2c(N)c3ccccc3nc12 | 2300 nM | 5200 nM |  | Increase in life-span (Mus musculus [2]): <20% |
| Cl.NCCNCCCNC(=O)c1cccc2cc3ccccc3nc12 | 590 nM | 740 nM | 1600 nM | Increase in life-span (Mus musculus [4]): 64% |
| DICHLORO(ETHYLENEDIAMINE) PLATINUM (II) [listing 1 of 2 here] |  |  |  | IC50 [1]: 1030 nM |
| Cl.NCCNCCCCCCNC(=O)c1cccc2cc3ccccc3nc12 | 350 nM | 510 nM | 1100 nM | Increase in life-span (Mus musculus [5]): 23% |
| DICHLORO(ETHYLENEDIAMINE) PLATINUM (II) [listing 2 of 2 here] |  |  |  | Increase in life-span (Mus musculus [6]): 70%; Increase in life-span (Mus musculus [7]): < 20% |
| CISPLATIN [listing 1 of 2 here] |  |  |  | IC50 [3]: 5500 nM; IC50 [1]: 5300 nM |
| CISPLATIN [listing 2 of 2 here] |  |  |  | Increase in life-span (Mus musculus [8]): 120%; Increase in life-span (Mus musculus [9]): < 20% |
| Cl.NCCNCCCCCCNC(=O)c1ccc2nc3ccccc3cc2c1 | 3800 nM | 3600 nM |  | Increase in life-span (Mus musculus [10]): <20% |
| Cl.NCCNCCCNC(=O)c1ccc2nc3ccccc3cc2c1 | 4900 nM | 3800 nM |  | Increase in life-span (Mus musculus [10]): <20% |
| Cl.NCCNCCCNC(=O)c1cccc2c(N)c3ccccc3nc12 | 2600 nM | 3100 nM | 870 nM | Increase in life-span (Mus musculus [11]): 45% |
